# Compound activity: PubChem BioAssay, several laboratories
# Granule exo inh – LAMP-1 surface exposure blockers, TALL-104 cells – cell-based, flow cytometry, MLPCN library, primary screen. TALL-104 LAMP-1 surface exposure; cells stimulated with thapsigargin and PMA. inhibition, % at 10 µM. hit rate 0.66% among 360,000. AID 651702, 2012;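 active = inhibition above about 55%, limit read from the data; inconclusive = no clear call, values can overlap the other calls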
# Myeloid diff 2 – induction of myeloid progenitor differentiation, primary screen, cell-based, flow cytometry, MLPCN library | ER-HoxA9 myeloid progenitors, lysozyme-GFP differentiation | calls only at 10 µM | hit rate 1% among 360,000 | AID 624256, 2012;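 active = normalized GFP-positive differentiation at or above the plate's own cutoff, the solvent-only control mean plus 3 SD; inconclusive = no clear call, values can overlap the other calls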;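 note: cells exposed to compound for four days before flow analysis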
# EBI2 block – EBI2 receptor antagonists, beta-arrestin recruitment, primary screen, cell-based, luminescence, 7a,25-OHC stimulation, uHTS | G-protein coupled receptor 183 (Homo sapiens), P32249 | 7a,25-OHC stimulated | inhibition, % at 5 µM | hit rate 0.81% among 360,000; in the data active = inhibition above about 38%;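 note: enzyme fragment complementation signal reports receptor beta-arrestin coupling in cells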
# MC4R antag cAMP – MC4R antagonists of cAMP signaling, primary screen, cell-based, TR-FRET, antagonist arm of biased-ligand search | hit rate 0.48% among 360,000 | Melanocortin receptor 4 (Homo sapiens), P32245 | inhibition, % at 6.5 µM | MC4R-expressing cells, MTII-stimulated cAMP, LANCE TR-FRET;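 active = inhibition above its plate's cutoff, the mean of tested wells on that plate plus 3 SD, cut at about 29% in these data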
#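 Assay system: U2OS-MC4R stable cell line; Also added: Melanotan II; Technique: Eu-cAMP/anti-cAMP TR-FRET, emission 671 nm; Times: 30-min compound, 1-h challenge, 1-h detection, room temperature.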
# MC4R ag barr – MC4R agonists recruiting beta-arrestin, primary screen, cell-based, luminescence, agonist arm of biased-ligand search. Melanocortin receptor 4 (Homo sapiens), P32245. U2OS MC4R beta-arrestin complementation; percent of melanotan II response, DMSO zero. activation, % at 8.9 µM. hit rate 0.98% among 360,000. AID 540308, 2011;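 active = activation above a per-plate cutoff, the mean activation of sample wells on that plate plus 3 SD, cut at about 8% in these data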
# MC4R barr conf – MC4R beta-arrestin agonists, retest, confirmation, cell-based, luminescence, U2OS; AID 602192, 2012; hit rate 31% among 2,400; U2OS MC4R beta-arrestin recruitment; scaled DMSO 0%, Melanotan II 100%; activation, % at 8.9 µM; shares compounds with MC4R ag barr;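 active = mean activation across replicates above the hit cutoff set in the earlier primary screen, cut at about 8% in these data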
# MOR-DOR barr ag – agonists of MOR-DOR heterodimerization, counter-screen for MC4R biased agonist project, cell-based, luminescence; shares compounds with MC4R ag barr; U2OS PathHunter beta-arrestin, beta-gal luminescence; percent of deltorphin B response, DMSO zero; activation, % at 9.2 µM; hit rate 5.8% among 2,400;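 active = mean activation across replicates exceeds the hit threshold derived in the earlier primary screen, cut at about 18% in these data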
# Target sequence (P35372 whole entry, looked up): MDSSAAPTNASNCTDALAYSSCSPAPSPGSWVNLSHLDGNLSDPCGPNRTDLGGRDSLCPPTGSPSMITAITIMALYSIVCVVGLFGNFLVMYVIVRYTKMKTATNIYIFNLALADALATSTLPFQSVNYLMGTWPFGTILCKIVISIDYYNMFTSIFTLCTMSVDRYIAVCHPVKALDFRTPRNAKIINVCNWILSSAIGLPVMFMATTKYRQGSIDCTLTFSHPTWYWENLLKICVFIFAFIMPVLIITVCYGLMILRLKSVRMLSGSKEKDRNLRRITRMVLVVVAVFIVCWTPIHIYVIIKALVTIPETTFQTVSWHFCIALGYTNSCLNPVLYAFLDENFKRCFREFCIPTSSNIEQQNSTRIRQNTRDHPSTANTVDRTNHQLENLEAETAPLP
# Target sequence (P41143 whole entry, looked up): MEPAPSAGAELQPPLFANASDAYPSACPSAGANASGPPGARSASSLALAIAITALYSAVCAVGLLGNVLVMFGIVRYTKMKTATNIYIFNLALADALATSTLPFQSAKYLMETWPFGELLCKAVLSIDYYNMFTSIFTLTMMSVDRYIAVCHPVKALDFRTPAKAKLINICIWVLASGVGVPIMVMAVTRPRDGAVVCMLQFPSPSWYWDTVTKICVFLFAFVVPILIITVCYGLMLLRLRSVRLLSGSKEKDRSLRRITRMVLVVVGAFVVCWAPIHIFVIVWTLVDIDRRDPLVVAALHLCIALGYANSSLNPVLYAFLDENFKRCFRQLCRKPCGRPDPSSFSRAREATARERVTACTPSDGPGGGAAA
# A number is an active result; 0 = inactive; ? = inconclusive; - = not tested or not shown. Only some compounds are listed: those with a hit (about 3.7% of all), similar ones and a draw of the others.
SMILES,Granule exo inh,Myeloid diff 2,EBI2 block,MC4R antag cAMP,MC4R ag barr,MC4R barr conf,MOR-DOR barr ag
CC(=O)Nc1cc(-c2ccc(N(C)C)cc2)cn2c(-c3ccc(F)c(Cl)c3)cnc12,0,0,0,0,70.7,200.3,0
Cc1occc1C(=O)N(C)CC1CCCN(CCc2ccc(Cl)cc2)C1 (centres undefined),0,0,0,0,0,-,-
COc1ccc(CCNC(=O)c2cc3cc(Cl)ccc3nc2N)cc1OC,0,0,0,-,-,-,-
CC(=O)Nc1ccc2c(c1)C(N1CC3CCC(CC3)C1)c1ccccc1-2 (centres undefined),0,0,0,0,0,-,-
Cc1nn(C)cc1C(C)NCc1c(C(=O)N2CCCCCCC2)nc2ccc(Cl)cn12 (centres undefined),0,0,0,0,0,-,-
CCCCn1c(N)c(N(CC(C)C)C(=O)c2ccc(OCc3c(C)noc3C)cc2)c(=O)[nH]c1=O,0,0,0,0,0,-,-
O=C1CC(c2ccccc2)=C(c2ccccc2)C1,0,0,0,0,0,-,-
Oc1oc(-c2ccccc2)nc1/C=N/c1ccccn1,0,0,0,0,0,-,-
COc1cc(/C=C/C(=O)/C=C(O)/C=C/c2ccc(O)c(OC)c2)ccc1O,69,0,0,0,12,12,0
CC(=O)N(Cc1cc2ccccc2[nH]c1=O)c1ccc(C)cc1,0,0,0,0,0,-,-
NC(=O)c1nsc(C(=O)N(Cc2ccco2)C(C(=O)NCc2ccc(F)cc2)c2ccc(O)cc2)c1N (centres undefined),0,0,0,0,0,-,-
Cc1ccc(C(=O)OCC(=O)Nc2cc(C(C)(C)C)no2)c(C)c1,0,0,0,0,9.9,0,0
O=C(COc1c(Br)cc(Br)c2cccnc12)Nc1ccccc1F,0,0,0,0,13,0,0
O=C(COC(=O)c1cc(-c2ccccc2)nc2ccccc12)Nc1ccc2c(c1)OCO2,0,0,0,0,16,0,0
COc1ccc(-c2ccc(-c3noc(-c4ccco4)n3)c(OC)n2)cc1,0,0,0,0,0,-,-
COc1nc(-c2ccccc2)ccc1-c1noc(-c2ccco2)n1,0,0,0,0,31,0,0
C=CCOc1ccc(/C=C/C(=O)OCc2csc(CC(=O)Nc3ccccc3C)n2)cc1,0,0,0,0,15.5,8.7,0
COc1cc(/C=C2/C(=O)CNC2=O)ccc1O,0,0,0,0,0,-,-
Cc1ccc(CC2S/C(=N/c3ccccn3)NC2=O)cc1 (centres undefined),0,0,0,0,14,0,0
Clc1ccccc1-c1cnc2sc(NCc3ccc4c(c3)OCO4)nn12,0,0,0,0,22,13,0
Cc1nnc(N2CCCC(C(=O)NCc3ccc(OC(C)C)cc3)C2)c2nn(-c3ccccc3)c(C)c12 (centres undefined),0,0,0,0,12,0,0
Fc1ccc(CSc2ccc(-c3ccc4c(c3)OCO4)nn2)cc1,0,0,0,0,11,0,0
O=C(Nc1ccc(N2CCN(c3ccc(O)cc3)CC2)cc1)Oc1ccccc1,0,0,0,0,26.0,0,0
O=C(NN=C1CCCC1)c1sc2ccccc2c1Cl,0,0,0,0,0,-,-
Cc1c(Br)cccc1NC(=O)C1(C)CCN1Cc1ccccc1OC(F)F (centres undefined),0,0,0,0,0,-,-
SMILES,Granule exo inh,Myeloid diff 2,EBI2 block,MC4R antag cAMP,MC4R ag barr,MC4R barr conf,MOR-DOR barr ag
COc1cc(OC)c(C(=O)/C=C/c2ccc(OCc3ccccc3)c(OC)c2)c(OC)c1,0,0,0,0,0,-,-
CCOc1ccc(CN(C(=O)c2oc3ccccc3c2C)C2CCS(=O)(=O)C2)cc1 (centres undefined),0,0,0,0,0,-,-
Cc1ccc(C)c(C(=O)OCC(=O)NC(=O)NCc2ccccc2)c1,0,0,0,0,13.1,0,0
Cc1cc(N2CCN(C(=O)c3ccco3)CC2)n2nc(-c3cccc(Cl)c3)cc2n1,0,0,0,0,25.8,30.7,0
COc1cccc(C=NNc2nc3ccccc3s2)c1OC,0,0,0,0,22.2,0,0
COc1ccc(CN2C(=O)CCC2(C)c2nnnn2-c2ccc3c(c2)OCCO3)cc1OC (centres undefined),0,0,0,-,-,-,-
O=C1NC[C@H](CCCCN2C[C@H](Cc3ccccc3)N(Cc3ccccc3)C(=O)C2=O)N(CCc2ccccc2)C1=O,0,0,0,-,-,-,-
O=C(Nc1nnc(COc2ccccc2F)s1)Nc1ccccc1F,0,0,0,0,12.0,0,0
O=C(COC(=O)CCN1C(=O)C2CC=CCC2C1=O)Nc1ccc(Cl)cc1F (centres undefined),0,0,0,0,0,-,-
C=CCNC(=O)c1cc(-c2ccccc2)sc1N,0,0,0,-,-,-,-
O=C(COc1ccccc1)NCC(=O)NC1CCCCC1,0,0,0,0,0,-,-
COc1ccc(C(=O)N/C(=C\c2cn(S(=O)(=O)N(C)C)c3ccccc23)C(=O)N2CCN(C)CC2)cc1,0,0,0,0,0,-,-
C[C@@H]1CCCCO[C@H](CN(C)Cc2ccc(C(=O)O)cc2)[C@@H](C)CN([C@H](C)CO)C(=O)c2cc(NC(=O)CCC(F)(F)F)ccc2O1,0,0,0,0,0,-,-
CC1CC(C)CN(C(=O)C2CCN(S(=O)(=O)c3ccc4c(c3)CC(C)N4C(=O)C3CC3)CC2)C1 (centres undefined),0,0,0,0,0,-,-
CCOc1ccccc1NC(=O)c1ccccc1-c1ccccc1,0,0,0,0,0,-,-
CCn1c(C)nc2cc(C(=O)NN=C(C)c3ccc(C#N)cc3)ccc21,0,0,0,0,0,-,-
Cc1ccccc1-c1nnc(NC(=O)CSc2nc3ccccc3s2)s1,0,0,0,0,15.7,10.4,0
COC(=O)c1c(NC(=O)CC2SC(N)=NC2=O)sc2c1CCC(C(C)(C)C)C2 (centres undefined),0,0,0,0,10.4,17.5,0
Cn1c(=O)c(NCCO)c2c3c(cccc31)C(=O)c1ccccc1-2,0,0,0,0,0,-,-
CCOC(=O)Nc1nnc(/C=C/c2ccc(OC)cc2)s1,0,0,0,0,0,-,-
COc1cccc(C(C)N(C)Cc2nc(-c3ccoc3)oc2C)c1 (centres undefined),0,-,0,0,0,-,-
COc1ccc(-c2nnc(SCC(=O)Nc3cccc(Cl)c3)o2)cc1,0,0,0,0,16,0,0
O=C(COn1nnc2ccc(Cl)cc21)NC12CC3CC(CC(C3)C1)C2,0,0,0,0,12.5,0,0
